{"source": "ChEMBL document CHEMBL4368912", "about": "“Discovery and Development of N-[4-(1-Cyclobutylpiperidin-4-yloxy)phenyl]-2-(morpholin-4-yl)acetamide Dihydrochloride (SUVN-G3031): A Novel, Potent, Selective, and Orally Active Histamine H3 Receptor Inverse Agonist with Robust Wake-Promoting Activity” (J Med Chem, 2019)", "key": {"Histamine H3 receptor": {"biological_target": "Histamine H3 receptor (Homo sapiens, UniProt Q9Y5N1)", "sequence (Q9Y5N1 whole entry)": "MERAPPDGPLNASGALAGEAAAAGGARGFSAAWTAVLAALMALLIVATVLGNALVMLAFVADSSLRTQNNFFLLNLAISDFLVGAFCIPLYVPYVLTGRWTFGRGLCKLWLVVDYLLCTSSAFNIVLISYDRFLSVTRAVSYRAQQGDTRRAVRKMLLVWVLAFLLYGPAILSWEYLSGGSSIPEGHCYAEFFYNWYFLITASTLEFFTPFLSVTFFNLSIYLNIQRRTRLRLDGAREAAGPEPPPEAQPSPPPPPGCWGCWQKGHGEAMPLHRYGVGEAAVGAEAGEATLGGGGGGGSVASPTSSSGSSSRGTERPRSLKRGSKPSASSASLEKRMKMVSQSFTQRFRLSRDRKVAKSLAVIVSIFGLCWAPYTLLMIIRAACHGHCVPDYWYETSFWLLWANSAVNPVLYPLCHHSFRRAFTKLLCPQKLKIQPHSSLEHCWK", "experiment": "Displacement of [3]-RAMH from recombinant human histamine H3 receptor expressed in CHO-K1 cell membranes after 60 mins by scintillation counting"}, "[1]": {"experiment": "Dissociation constant, pKa1 of the compound by potentiometric titration assay", "type": "physicochemical"}, "[2]": {"experiment": "Ratio of drug uptake in Wistar rat brain to plasma at 3 mg/kg, po by LC-MS/MS analysis", "type": "ADME, organism-based", "details": "brain and plasma, read-out: BPR", "in_short": "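Fasted male Wistar rats were dosed orally with water for injection as the vehicle. Total brain and plasma concentrations were measured at 1 h after dosing and expressed as a ratio.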"}, "[3]": {"experiment": "Clearance in Wistar rat at 1 mg/kg, iv by LC-MS/MS analysis", "type": "ADME, organism-based", "details": "in vivo", "in_short": "(§1)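 Fasted male Wistar rats dosed i.v. in water for injection at 2 mL/kg. Clearance and half-life derived from the i.v. plasma profile.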"}, "[4]": {"experiment": "AUC (0 to 24 hrs) in Wistar rat at 1 mg/kg, iv by LC-MS/MS analysis", "type": "ADME, organism-based", "parameters": "time < 24 hr, dose 1 mg/kg, route intravenous", "details": "Wistar, in vivo", "in_short": "(§2)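 Fasted male Wistar rats; compound in water for injection, given i.v. (2 mL/kg) or p.o. (10 mL/kg). Plasma exposure measured as AUC0-24hr.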"}, "[5]": {"experiment": "Dissociation constant, pKa2 of the compound by potentiometric titration assay", "type": "physicochemical"}, "[6]": {"experiment": "Lipophilicity, log D of the compound at pH 7.4", "type": "physicochemical", "details": "buffer"}, "[7]": {"experiment": "Tmax in Wistar rat at 3 mg/kg, po or 1 mg/kg, iv by LC-MS/MS analysis", "type": "ADME, organism-based", "details": "in vivo", "in_short": "(§3)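 Fasted male Wistar rats were dosed orally and intravenously, with water for injection as the vehicle for both routes, at dosing volumes of 10 mL/kg p.o. and 2 mL/kg i.v.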"}, "[8]": {"experiment": "Oral bioavailability in Wistar rat at 3 mg/kg by LC-MS/MS analysis", "type": "ADME, organism-based", "details": "in vivo", "in_short": "as §3"}, "CHO-K1 [9]": {"tested_on": "CHO-K1", "experiment": "Induction of phospholipidosis in CHOK1 cells up to 300 uM incubated for 24 hrs by fluorescent-labeled phospholipid probe NBD-PE based fluorescence assay", "type": "cell-based, Cricetulus griseus", "details": "chinese hamster, cho-k1, 24 h"}, "[10]": {"experiment": "AUC (0 to 24 hrs) in Wistar rat at 3 mg/kg, po by LC-MS/MS analysis", "type": "ADME, organism-based", "parameters": "dose 3 mg/kg, time < 24 hr, route oral", "details": "in vivo", "in_short": "as §2"}, "CHO-K1 [11]": {"tested_on": "CHO-K1", "experiment": "Cytotoxicity in CHOK1 cells up to 300 uM incubated for 24 hrs by MTT assay", "type": "cell-based, Cricetulus griseus", "details": "chinese hamster, cho-k1, 24 h"}, "[12]": {"experiment": "Partition coefficient, log P of the compound", "type": "physicochemical", "details": "octanol/water"}, "[13]": {"experiment": "Volume of distribution at steady state in Wistar rat at 3 mg/kg, po or 1 mg/kg, iv by LC-MS/MS analysis", "type": "ADME, organism-based", "details": "Wistar, in vivo, read-out: Vdss", "in_short": "as §3"}, "Rattus norvegicus": {"tested_on": "Rattus norvegicus", "experiment": "In vivo inverse agonist activity at histamine 3 receptor in rat assessed as inhibition of RAMH-induced dipsogenia at 1 to 10 mg/kg, po measured after 3 days", "type": "functional, organism-based", "in_short": "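Rats were dosed orally with 1, 3 or 10 mg/kg, then given (R)-α-methylhistamine 2.5 mg/kg s.c. Water intake (mL) was measured and reported as mean ± SEM.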"}, "[14]": {"experiment": "Half life in Wistar rat at 1 mg/kg, iv by LC-MS/MS analysis", "type": "ADME, organism-based", "details": "in vivo", "in_short": "as §1"}}, "note": "The source made the active and inactive calls. The rule behind the calls is not given here.", "data": [{"smiles": "O=C(CN1CCCCC1)Nc1ccc(OC2CCN(C3CCC3)CC2)cc1C(F)(F)F", "values": [{"measurement": "Ki", "setting": "Histamine H3 receptor", "value": 14.8, "unit": "nM"}]}, {"smiles": "O=C(CN1CCC(F)(F)CC1)Nc1ccc(OC2CCN(C3CCC3)CC2)cc1", "values": [{"measurement": "Ki", "setting": "Histamine H3 receptor", "value": 23.6, "unit": "nM"}]}, {"smiles": "C[C@@H]1CCCN1CC(=O)Nc1ccc(OC2CCN(C3CCC3)CC2)cc1", "values": [{"measurement": "Ki", "setting": "Histamine H3 receptor", "value": 2.6, "unit": "nM"}]}, {"smiles": "CC(C)N1CCC(Oc2ccc(NC(=O)CN3CCOCC3)cc2)CC1.Cl.Cl", "values": [{"measurement": "pKa", "setting": "[1]", "value": 8.9}, {"measurement": "Kp", "setting": "[2]", "value": 0.33}, {"measurement": "clearance", "setting": "[3]", "value": 48, "unit": "mL/min/kg"}, {"measurement": "AUC(0-t) at 24 h", "setting": "[4]", "value": 340, "unit": "ng·h/mL"}, {"measurement": "pKa", "setting": "[5]", "value": 5}, {"measurement": "logD", "setting": "[6]", "value": 0.5}, {"measurement": "Tmax", "setting": "[7]", "value": 0.42, "unit": "h"}, {"measurement": "bioavailability", "setting": "[8]", "value": 85, "unit": "%"}, {"measurement": "Activity", "setting": "CHO-K1 [9]", "value": "Non-Toxic"}, {"measurement": "AUC(0-t) at 24 h", "setting": "[10]", "value": 850, "unit": "ng·h/mL"}, {"measurement": "Activity", "setting": "CHO-K1 [11]", "value": "Non-Toxic"}, {"measurement": "logP", "setting": "[12]", "value": 1.8}, {"measurement": "Vd", "setting": "[13]", "value": 6, "unit": "L/kg"}]}, {"smiles": "O=C(CN1CCOCC1)Nc1cccc(OC2CCN(C3CCC3)CC2)c1", "values": [{"measurement": "Ki", "setting": "Histamine H3 receptor", "value": 212, "unit": "nM"}]}, {"smiles": "CC(C)N1CCCN(CC(=O)Nc2ccc(OC3CCN(C4CCC4)CC3)cc2)CC1", "values": [{"measurement": "Ki", "setting": "Histamine H3 receptor", "value": 0.96, "unit": "nM"}]}, {"smiles": "Clc1ccc(CCCOCCCN2CCCCC2)cc1", "values": [{"measurement": "inhibition", "setting": "Rattus norvegicus", "value": "Active"}]}, {"smiles": "CC(=O)N1CCN(CC(=O)Nc2ccc(OC3CCN(C4CCC4)CC3)cc2)CC1", "values": [{"measurement": "Ki", "setting": "Histamine H3 receptor", "value": 5.39, "unit": "nM"}]}, {"smiles": "O=C(NCCN1CCOCC1)c1ccc(OC2CCN(C3CCC3)CC2)cc1", "values": [{"measurement": "Kp", "setting": "[2]", "value": 0.07}, {"measurement": "clearance", "setting": "[3]", "value": 51, "unit": "mL/min/kg"}, {"measurement": "AUC(0-t) at 24 h", "setting": "[4]", "value": 255, "unit": "ng·h/mL"}, {"measurement": "half-life", "setting": "[14]", "value": 13.8, "unit": "h"}, {"measurement": "Tmax", "setting": "[7]", "value": 1.33, "unit": "h"}, {"measurement": "bioavailability", "setting": "[8]", "value": 46, "unit": "%"}, {"measurement": "Ki", "setting": "Histamine H3 receptor", "value": 2.8, "unit": "nM"}, {"measurement": "AUC(0-t) at 24 h", "setting": "[10]", "value": 347, "unit": "ng·h/mL"}, {"measurement": "Vd", "setting": "[13]", "value": 45, "unit": "L/kg"}]}, {"smiles": "O=C(CN1CCCN(C2CCC2)CC1)Nc1ccc(OC2CCN(C3CCC3)CC2)cc1", "values": [{"measurement": "Ki", "setting": "Histamine H3 receptor", "value": 1.61, "unit": "nM"}]}, {"smiles": "O=C(CN1CCCCC1)Nc1ccc(OC2CCN(C3CCCC3)CC2)cc1", "values": [{"measurement": "Ki", "setting": "Histamine H3 receptor", "value": 4.1, "unit": "nM"}]}, {"smiles": "O=C(CN1CCCC1)Nc1ccc(OC2CCN(C3CCCC3)CC2)cc1", "values": [{"measurement": "Ki", "setting": "Histamine H3 receptor", "value": 3.8, "unit": "nM"}]}, {"smiles": "C[C@@H]1CCCN1CC(=O)Nc1ccc(CN2CCOCC2)cc1", "values": [{"measurement": "Ki", "setting": "Histamine H3 receptor", "value": 915, "unit": "nM"}]}, {"smiles": "O=C(CN1CCOCC1)Nc1ccc(OC2CCN(C3CCCC3)CC2)cc1", "values": [{"measurement": "Ki", "setting": "Histamine H3 receptor", "value": 29.9, "unit": "nM"}]}, {"smiles": "O=C(CN1CCOCC1)Nc1ccc(CN2CCCC2)cc1", "values": [{"measurement": "Ki", "setting": "Histamine H3 receptor", "value": 114, "unit": "nM"}]}, {"smiles": "O=C(CN1CCOC(CO)C1)Nc1ccc(OC2CCN(C3CCC3)CC2)cc1", "note": "(stereo not given)", "values": [{"measurement": "Ki", "setting": "Histamine H3 receptor", "value": 4.05, "unit": "nM"}]}, {"smiles": "O=C(CN1CCCCCC1)Nc1ccc(OC2CCN(C3CCC3)CC2)cc1", "values": [{"measurement": "pKa", "setting": "[1]", "value": 9.2}, {"measurement": "pKa", "setting": "[5]", "value": 7.6}, {"measurement": "logD", "setting": "[6]", "value": 1.7}, {"measurement": "Ki", "setting": "Histamine H3 receptor", "value": 2.6, "unit": "nM"}, {"measurement": "logP", "setting": "[12]", "value": 4.3}]}, {"smiles": "CN(C)CC(=O)Nc1ccc(OC2CCN(C3CCC3)CC2)cc1", "values": [{"measurement": "Ki", "setting": "Histamine H3 receptor", "value": 6, "unit": "nM"}]}, {"smiles": "CCN(CC)CC(=O)Nc1ccc(OC2CCN(C3CCC3)CC2)cc1", "values": [{"measurement": "Ki", "setting": "Histamine H3 receptor", "value": 11.7, "unit": "nM"}]}, {"smiles": "O=C(Cc1cccnc1)Nc1ccc(OC2CCN(C3CCC3)CC2)cc1", "values": [{"measurement": "Ki", "setting": "Histamine H3 receptor", "value": 15.8, "unit": "nM"}]}, {"smiles": "CCOC(=O)N1CCN(CC(=O)Nc2ccc(OC3CCN(C4CCC4)CC3)cc2)CC1", "values": [{"measurement": "Ki", "setting": "Histamine H3 receptor", "value": 1.07, "unit": "nM"}]}, {"smiles": "C[C@@H]1CCCN1Cc1ccc(NC(=O)CN2CCOCC2)cc1", "values": [{"measurement": "Ki", "setting": "Histamine H3 receptor", "value": 3570, "unit": "nM"}]}, {"smiles": "O=C(CN1CCOCC1)Nc1ccc(OC2CCNCC2)cc1", "values": [{"measurement": "Ki", "setting": "Histamine H3 receptor", "value": "> 10000", "unit": "nM"}]}, {"smiles": "CCN(C(=O)CN1CCOCC1)c1ccc(OC2CCN(C3CCC3)CC2)cc1", "values": [{"measurement": "Ki", "setting": "Histamine H3 receptor", "value": 10.8, "unit": "nM"}]}, {"smiles": "CC(C)N1CCC(Oc2ccc(C(=O)NCCN3CCCC3)cc2)CC1", "values": [{"measurement": "Ki", "setting": "Histamine H3 receptor", "value": 10.4, "unit": "nM"}]}, {"smiles": "Cl.Cl.O=C(CN1CCCC1)Nc1ccc(OC2CCN(C3CCC3)CC2)cc1", "values": [{"measurement": "pKa", "setting": "[1]", "value": 9.1}, {"measurement": "clearance", "setting": "[3]", "value": 13.6, "unit": "mL/min/kg"}, {"measurement": "AUC(0-t) at 24 h", "setting": "[4]", "value": 757, "unit": "ng·h/mL"}, {"measurement": "pKa", "setting": "[5]", "value": 7.4}, {"measurement": "logD", "setting": "[6]", "value": 1.2}, {"measurement": "Tmax", "setting": "[7]", "value": 3.33, "unit": "h"}, {"measurement": "bioavailability", "setting": "[8]", "value": 17, "unit": "%"}, {"measurement": "Ki", "setting": "Histamine H3 receptor", "value": 1.1, "unit": "nM"}, {"measurement": "AUC(0-t) at 24 h", "setting": "[10]", "value": 556, "unit": "ng·h/mL"}, {"measurement": "logP", "setting": "[12]", "value": 3.2}, {"measurement": "Vd", "setting": "[13]", "value": 34.8, "unit": "L/kg"}]}]}
